ChEMBL document CHEMBL3867423, “New imidazolidineiminothione derivatives: Synthesis, spectral characterization and evaluation of antitumor, antiviral, antibacterial and antifungal activities” (Eur J Med Chem, 2016)
Converted amounts (≈) assume the structure as drawn.

What was measured:
Hepatovirus A = assay: Antiviral activity against Hepatitis A virus infected in African green monkey Vero cells by plaque formation assay; type: functional; parameters: concentration or dose not given beside the values
[1] = Cytotoxicity against human HepG2 cells assessed as decrease in cell viability after 48 hrs by SRB assay; type: functional, cell-based
In short: (§1)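 SRB assay. Cells seeded at 10⁴ per well and allowed to attach for 24 h. Exposed to 0, 5, 12.5, 25 and 50 µg/mL, triplicate wells per dose, for 48 h at 37 °C in 5% CO₂. Cells fixed and SRB-stained; excess dye removed with acetic acid, bound dye recovered in Tris-EDTA and read on an ELISA reader. IC50 read from the surviving-fraction curve.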

[2] = Cytotoxicity against human MCF7 cells assessed as decrease in cell viability after 48 hrs by SRB assay; type: functional, cell-based; parameters: unit not given here; in short: as §1
[3] = Cytotoxicity against human HCT116 cells assessed as decrease in cell viability after 48 hrs by SRB assay; type: functional, cell-based; conditions: hct-116; in short: as §1
[4] = Cytotoxicity against human PC3 cells assessed as decrease in cell viability after 48 hrs by SRB assay; type: functional, cell-based; conditions: pc-3; in short: as §1
Human alphaherpesvirus 1 = assay: Antiviral activity against HSV1 infected in African green monkey Vero cells by plaque formation assay; type: functional; parameters: concentration or dose not given beside the values
Coxsackievirus B4 = assay: Antiviral activity against human Coxsackie virus B4 infected in African green monkey Vero cells by plaque formation assay; type: functional; parameters: concentration or dose not given beside the values
Micrococcus luteus [5] = assay: Antibacterial activity against Micrococcus luteus ATCC 10240 at 5 mg after 24 hrs by agar well diffusion assay; type: functional; conditions: ATCC 10240, 24 h, read-out: DIZ
In short: (§2)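 Agar well diffusion. 100 µL inoculum (1×10⁸ CFU/mL bacteria, 1×10⁶ CFU/mL yeast) spread on nutrient agar (bacteria) or Sabouraud dextrose agar (fungi). 10 mm wells loaded with 100 µL of 5 mg/mL compound in DMSO. DMSO as negative control. Erythromycin (bacteria) or […] (fungi) at 5 mg/ml as standards. Plates incubated 24 h at 37 °C. Inhibition zone diameter (mm) measured, mean of triplicate.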

Bacillus subtilis = assay: Antibacterial activity against Bacillus subtilis NCTC 10400 at 5 mg after 24 hrs by agar well diffusion assay; type: functional; conditions: NCTC 10400, 24 h, read-out: DIZ; in short: as §2
Bacillus pumilus [6] = assay: Antibacterial activity against Bacillus pumilus at 5 mg after 24 hrs by agar well diffusion assay; type: functional; conditions: read-out: DIZ; in short: as §2
Pseudomonas aeruginosa [7] = assay: Antibacterial activity against Pseudomonas aeruginosa ATCC 25619 at 5 mg after 24 hrs by agar well diffusion assay; type: functional; conditions: ATCC 25619, 24 h, read-out: DIZ; in short: as §2
Escherichia coli = assay: Antibacterial activity against Escherichia coli ATCC 10536 at 5 mg after 24 hrs by agar well diffusion assay; type: functional; conditions: ATCC 10536, 24 h, read-out: DIZ; in short: as §2
Micrococcus luteus [8] = assay: Antibacterial activity against Sarcina lutea at 5 mg after 24 hrs by agar well diffusion assay; type: functional; conditions: read-out: DIZ; in short: as §2
Candida albicans [9] = assay: Antifungal activity against Candida albicans IMRU 3669 at 5 mg after 24 hrs by agar well diffusion assay; type: functional; conditions: IMRU 3669, 24 h, read-out: DIZ; in short: as §2
Aspergillus niger = assay: Antifungal activity against Aspergillus niger at 5 mg after 24 hrs by agar well diffusion assay; type: functional; conditions: read-out: DIZ; in short: as §2
[10] = Antifungal activity against Penicillium chrysogenum at 5 mg after 24 hrs by agar well diffusion assay; type: functional; in short: as §2
Pseudomonas aeruginosa [11] = assay: Antibacterial activity against Pseudomonas aeruginosa ATCC 25619 after 24 hrs by two-fold serial dilution method; type: functional; conditions: ATCC 25619, 24 h
In short: (§3)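 Two-fold serial dilutions of DMSO stock in adjusted Mueller-Hinton broth, final 100 to 0.78 µg/ml. Bacteria pre-grown in nutrient broth, fungi in malt extract broth (48 h). Each 5 ml tube given 0.1 ml inoculum (1×10⁸ CFU/ml bacteria, 1×10⁶ CFU/ml fungi), incubated 37 °C 24 h. MIC taken as lowest concentration with no growth; triplicate, averaged.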

Micrococcus luteus [12] = assay: Antibacterial activity against Sarcina lutea after 24 hrs by two-fold serial dilution method; type: functional; in short: as §3
Bacillus pumilus [13] = assay: Antibacterial activity against Bacillus pumilus after 24 hrs by two-fold serial dilution method; type: functional; in short: as §3
Micrococcus luteus [14] = assay: Antibacterial activity against Micrococcus luteus ATCC 10240 after 24 hrs by two-fold serial dilution method; type: functional; conditions: ATCC 10240, 24 h; in short: as §3
Candida albicans [15] = assay: Antifungal activity against Candida albicans IMRU 3669 after 24 hrs by two-fold serial dilution method; type: functional; conditions: IMRU 3669, 24 h; in short: as §3

SMILES	Activity (Hepatovirus A)	IC50 [1]	IC50 [2]	IC50 [3]	IC50 [4]	Activity (Human alphaherpesvirus 1)	Activity (Coxsackievirus B4)	zone of inhibition at 5000 µg/disc (Micrococcus luteus [5])	zone of inhibition at 5000 µg/disc (Bacillus subtilis)	zone of inhibition at 5000 µg/disc (Bacillus pumilus [6])	zone of inhibition at 5000 µg/disc (Pseudomonas aeruginosa [7])	zone of inhibition at 5000 µg/disc (Escherichia coli)	zone of inhibition at 5000 µg/disc (Micrococcus luteus [8])	zone of inhibition at 5000 µg/disc (Candida albicans [9])	zone of inhibition at 5000 µg/disc (Aspergillus niger)	inhibition zone (IZ) [10]	other results
COc1ccc(OC)c(N2C(=O)N(c3ccc(C)cc3)C(=N)C2=S)c1	30.7%	0.037 µg	0.015	0.014 µg	0.048 µg	50.2%	0%	17 mm	16 mm	20 mm	14 mm	16 mm	26 mm	17 mm	16 mm	17 mm	
Cc1ncc([N+](=O)[O-])n1CCO [METRONIDAZOLE]														27 mm	33 mm	25 mm	
N=C1C(=S)N(c2cc(Cl)cc(Cl)c2)C(=O)N1c1cc(Cl)c(Cl)cc1Cl	80.3%	0.017 µg	0.015	0.015 µg	0.017 µg	96.7%	20.6%	16 mm	27 mm	21 mm	18 mm	27 mm	21 mm	21 mm	15 mm	20 mm	
N=C1C(=S)N(c2cc(Cl)cc(Cl)c2)C(=O)N1c1cccc(Cl)c1	100%	0.025 µg	0.011	0.041 µg	0.031 µg	36.4%	41.6%	16 mm	30 mm	15 mm	0 mm	30 mm	24 mm	24 mm	16 mm	21 mm	
COc1ccc(N2C(=O)N(c3cccc(Cl)c3)C(=N)C2=S)c(OC)c1	36.2%	0.012 µg	0.02	0.023 µg	0.031 µg	47.4%	2.3%	14 mm	20 mm	17 mm	16 mm	20 mm	28 mm	27 mm	18 mm	20 mm	
N=C1C(=S)N(c2cc(Cl)cc(Cl)c2)C(=O)N1c1ccc(Cl)c(C(F)(F)F)c1	0%	0.028 µg	0.024	0.044 µg	0.039 µg	9.6%	0%	21 mm	20 mm	21 mm	21 mm	18 mm	23 mm	22 mm	12 mm	20 mm	
COc1ccc(N2C(=N)C(=S)N(c3cc(OC)ccc3OC)C2=O)cc1	60.1%	0.032 µg	0.031	0.051 µg	0.051 µg	42%	0%	17 mm	28 mm	23 mm	26 mm	28 mm	27 mm	29 mm	19 mm	20 mm	MIC (Pseudomonas aeruginosa [11]): 0.78 µg/mL (≈ 2.1 µM); MIC (Micrococcus luteus [12]): 6.25 µg/mL (≈ 16.8 µM); MIC (Bacillus pumilus [13]): 3.12 µg/mL (≈ 8.4 µM); MIC (Micrococcus luteus [14]): 6.25 µg/mL (≈ 16.8 µM); MIC (Candida albicans [15]): 6.25 µg/mL (≈ 16.8 µM)
CC[C@H]1OC(=O)[C@H](C)[C@@H](O[C@H]2C[C@@](C)(OC)[C@@H](O)[C@H](C)O2)[C@H](C)[C@@H](O[C@@H]2O[C@H](C)C[C@H](N(C)C)[C@H]2O)[C@](C)(O)C[C@@H](C)C(=O)[C@H](C)[C@@H](O)[C@]1(C)O [ERYTHROMYCIN]								32 mm	40 mm	32 mm	30 mm	37 mm	44 mm				
N=C1C(=S)N(c2ccccc2)C(=O)N1c1c(Cl)cccc1Cl	0%					33.3%	0%	14 mm	18 mm	18 mm	15 mm	18 mm	26 mm	23 mm	17 mm	16 mm	
N=C1C(=S)N(c2cc(Cl)cc(Cl)c2)C(=O)N1c1c(Cl)cccc1Cl	70.2%	0.039 µg	0.02	0.039 µg	0.064 µg	33.6%	0%	16 mm	19 mm	17 mm	17 mm	19 mm	27 mm	23 mm	15 mm	18 mm	
COc1cccc2c1C(=O)c1c(O)c3c(c(O)c1C2=O)C[C@@](O)(C(=O)CO)C[C@@H]3O[C@H]1C[C@H](N)[C@H](O)[C@H](C)O1 [DOXORUBICIN]		0.007 µg		0.007 µg	0.008 µg												
Cc1ccc(N2C(=N)C(=S)N(c3cc(Cl)cc(Cl)c3)C2=O)cc1	66%	0.014 µg	0.009	0.053 µg	0.035 µg	71.6%	43.6%	17 mm	16 mm	20 mm	16 mm	16 mm	28 mm	21 mm	18 mm	19 mm	
Cc1ccc(F)cc1N1C(=N)C(=S)N(c2ccc(Br)cc2)C1=O	36.2%					43.1%	0%	22 mm	22 mm	21 mm	21 mm	20 mm	23 mm	22 mm	20 mm	21 mm	
COc1ccc(OC)c(N2C(=O)N(c3ccc4c(c3)Cc3ccccc3-4)C(=N)C2=S)c1	29.9%	0.048 µg	0.052	0.047 µg	0.056 µg	32.4%	0%	16 mm	12 mm	17 mm	0 mm	18 mm	24 mm	14 mm	14 mm	18 mm	
